Legend:
[1] = biological target: Calcium/calmodulin-dependent protein kinase kinase 2 (Homo sapiens) (UniProt Q96RR4); assay: Inhibition of CAMKK2 (unknown origin) using [gamma-33P]ATP assessed as residual activity at 3 uM
Method in brief: (§1)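 Radiometric profiling across 288 kinases (261 wild-type, 27 mutant), run as an outsourced service. Inhibition read out as [gamma-33P]ATP incorporation into substrate.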

[2] = biological target: Dual specificity protein kinase TTK (Homo sapiens) (UniProt P33981); assay: Inhibition of TTK (unknown origin) using [gamma-33P]ATP assessed as residual activity at 3 uM
[3] = biological target: Mitogen-activated protein kinase 1 (Homo sapiens) (UniProt P28482); assay: Inhibition of ERK2 (unknown origin) using [gamma-33P]ATP assessed as residual activity at 3 uM
Method in brief: (§2)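 Reaction Biology HotSpot radiometric profiling panel of 288 kinases (261 wild-type, 27 mutant). Kinase activity was read out by incorporation of [γ-33P]ATP.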

[4] = biological target: Serine/threonine-protein kinase Nek9 (Homo sapiens) (UniProt Q8TD19); assay: Inhibition of NEK9 (unknown origin) using [gamma-33P]ATP assessed as residual activity at 3 uM
[5] = biological target: Hepatocyte growth factor receptor (Homo sapiens) (UniProt P08581); assay: Inhibition of c-MET (unknown origin) using [gamma-33P]ATP assessed as residual activity at 3 uM
[6] = biological target: Ribosomal protein S6 kinase alpha-1 (Homo sapiens) (UniProt Q15418); assay: Inhibition of RSK1 (unknown origin) using [gamma-33P]ATP assessed as residual activity at 3 uM
Ribosomal protein S6 kinase alpha-1 (Homo sapiens), sequence (Q15418 whole entry): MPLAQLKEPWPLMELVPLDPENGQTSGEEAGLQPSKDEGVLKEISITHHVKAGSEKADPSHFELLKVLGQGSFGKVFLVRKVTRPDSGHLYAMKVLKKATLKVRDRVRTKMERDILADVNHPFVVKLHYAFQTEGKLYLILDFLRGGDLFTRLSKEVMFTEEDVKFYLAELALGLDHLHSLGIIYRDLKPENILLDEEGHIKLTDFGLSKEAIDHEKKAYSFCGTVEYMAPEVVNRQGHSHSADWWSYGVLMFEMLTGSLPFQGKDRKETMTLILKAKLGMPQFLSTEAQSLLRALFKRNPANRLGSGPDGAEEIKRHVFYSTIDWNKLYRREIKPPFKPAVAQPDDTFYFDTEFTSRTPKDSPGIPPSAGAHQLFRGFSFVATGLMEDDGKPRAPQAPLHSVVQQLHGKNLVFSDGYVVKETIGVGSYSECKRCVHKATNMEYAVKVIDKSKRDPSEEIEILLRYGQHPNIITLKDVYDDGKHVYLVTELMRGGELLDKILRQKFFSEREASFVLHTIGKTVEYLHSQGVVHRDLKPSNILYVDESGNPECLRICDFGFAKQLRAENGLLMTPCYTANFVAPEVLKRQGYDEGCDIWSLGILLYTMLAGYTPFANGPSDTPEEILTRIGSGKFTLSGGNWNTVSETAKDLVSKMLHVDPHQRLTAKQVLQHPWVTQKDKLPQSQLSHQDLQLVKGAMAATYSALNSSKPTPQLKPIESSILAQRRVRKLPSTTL

[7] = biological target: Aurora kinase B (Homo sapiens) (UniProt Q96GD4); assay: Inhibition of Aurora B (unknown origin) using [gamma-33P]ATP assessed as residual activity at 3 uM; method in brief: as §1
[8] = biological target: Serine/threonine-protein kinase PLK1 (Homo sapiens) (UniProt P53350); assay: Inhibition of PLK1 (unknown origin) using [gamma-33P]ATP assessed as residual activity at 3 uM
[9] = biological target: Inhibitor of nuclear factor kappa-B kinase subunit beta (Homo sapiens) (UniProt O14920); assay: Inhibition of IKKb (unknown origin) using [gamma-33P]ATP assessed as residual activity at 3 uM
Method in brief: (§3)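 Radiometric kinase profiling service covering 288 kinases (261 wild-type, 27 mutant). Inhibition was read as incorporation from [γ-³³P]ATP.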

[10] = biological target: Myotonin-protein kinase (Homo sapiens) (UniProt Q09013); assay: Inhibition of DMPK (unknown origin) using [gamma-33P]ATP assessed as residual activity at 3 uM; method in brief: as §2
[11] = tested on: Platelet-derived growth factor receptor alpha (Homo sapiens), P16234 [D842V]; assay: Inhibition of PDGFRa D842V mutant (unknown origin) using [gamma-33P]ATP assessed as residual activity at 3 uM
[12] = biological target: Mitogen-activated protein kinase 13 (Homo sapiens) (UniProt O15264); assay: Inhibition of P38d (unknown origin) using [gamma-33P]ATP assessed as residual activity at 3 uM
Mitogen-activated protein kinase 13 (Homo sapiens), sequence (O15264 whole entry): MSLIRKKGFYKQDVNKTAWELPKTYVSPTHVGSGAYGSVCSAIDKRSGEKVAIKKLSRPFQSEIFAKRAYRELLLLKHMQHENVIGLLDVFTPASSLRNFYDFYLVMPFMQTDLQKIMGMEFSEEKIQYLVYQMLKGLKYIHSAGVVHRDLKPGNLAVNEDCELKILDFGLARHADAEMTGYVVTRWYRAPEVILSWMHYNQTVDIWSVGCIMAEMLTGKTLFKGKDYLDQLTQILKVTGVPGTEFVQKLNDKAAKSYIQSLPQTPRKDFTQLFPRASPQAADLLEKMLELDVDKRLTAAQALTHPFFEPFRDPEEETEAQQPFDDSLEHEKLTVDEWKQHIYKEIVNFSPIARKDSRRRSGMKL

[13] = biological target: Beta-adrenergic receptor kinase 1 (Homo sapiens) (UniProt P25098); assay: Inhibition of GRK2 (unknown origin) using [gamma-33P]ATP assessed as residual activity at 3 uM; method in brief: as §3
Beta-adrenergic receptor kinase 1 (Homo sapiens), sequence (P25098 whole entry): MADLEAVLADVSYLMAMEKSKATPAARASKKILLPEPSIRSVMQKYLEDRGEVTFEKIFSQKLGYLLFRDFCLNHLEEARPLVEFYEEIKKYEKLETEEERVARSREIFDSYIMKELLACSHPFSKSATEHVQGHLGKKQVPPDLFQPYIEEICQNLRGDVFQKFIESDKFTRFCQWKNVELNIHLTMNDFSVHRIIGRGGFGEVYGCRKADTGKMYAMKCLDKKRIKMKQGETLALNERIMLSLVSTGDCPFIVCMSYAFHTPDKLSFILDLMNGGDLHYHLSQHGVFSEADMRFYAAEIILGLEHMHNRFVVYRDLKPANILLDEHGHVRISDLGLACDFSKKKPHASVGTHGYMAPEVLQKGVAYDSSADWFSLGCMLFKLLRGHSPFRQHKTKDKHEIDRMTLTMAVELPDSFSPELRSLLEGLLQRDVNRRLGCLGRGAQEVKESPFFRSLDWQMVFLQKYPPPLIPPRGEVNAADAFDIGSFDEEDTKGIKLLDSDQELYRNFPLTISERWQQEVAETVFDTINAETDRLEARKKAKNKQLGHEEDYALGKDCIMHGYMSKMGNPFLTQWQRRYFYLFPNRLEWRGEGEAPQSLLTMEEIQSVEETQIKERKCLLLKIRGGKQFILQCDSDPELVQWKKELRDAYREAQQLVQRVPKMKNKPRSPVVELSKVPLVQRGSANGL

[14] = biological target: cGMP-dependent protein kinase 1 (Homo sapiens) (UniProt Q13976); assay: Inhibition of PKG1b (unknown origin) using [gamma-33P]ATP assessed as residual activity at 3 uM
[15] = biological target: Protein kinase C epsilon type (Homo sapiens) (UniProt Q02156); assay: Inhibition of PKCepsilon (unknown origin) using [gamma-33P]ATP assessed as residual activity at 3 uM
[16] = biological target: Calcium/calmodulin-dependent protein kinase type II subunit delta (Homo sapiens) (UniProt Q13557); assay: Inhibition of CAMK2d (unknown origin) using [gamma-33P]ATP assessed as residual activity at 3 uM; method in brief: as §1
[17] = biological target: Vascular endothelial growth factor receptor 3 (Homo sapiens) (UniProt P35916); assay: Inhibition of FLT4 (unknown origin) using [gamma-33P]ATP assessed as residual activity at 3 uM; method in brief: as §3
[18] = biological target: Dual specificity mitogen-activated protein kinase kinase 2 (Homo sapiens) (UniProt P36507); assay: Inhibition of MEK2 (unknown origin) using [gamma-33P]ATP assessed as residual activity at 3 uM
Method in brief: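 Contract radiometric panel screen of 288 kinases (261 wild-type, 27 mutant). Inhibition was read by [gamma-33P]ATP radioactivity incorporation.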

[19] = biological target: LIM domain kinase 1 (Homo sapiens) (UniProt P53667); assay: Inhibition of LIMK1 (unknown origin) using [gamma-33P]ATP assessed as residual activity at 3 uM; method in brief: as §3
[20] = biological target: Tyrosine-protein kinase Yes (Homo sapiens, UniProt P07947); assay: Inhibition of YES (unknown origin) using [gamma-33P]ATP assessed as residual activity at 3 uM
[21] = biological target: Calcium/calmodulin-dependent protein kinase type II subunit beta (Homo sapiens) (UniProt Q13554); assay: Inhibition of CAMK2b (unknown origin) using [gamma-33P]ATP assessed as residual activity at 3 uM; method in brief: as §1
[22] = biological target: MAP kinase-interacting serine/threonine-protein kinase 2 (Homo sapiens) (UniProt Q9HBH9); assay: Inhibition of MNK2 (unknown origin) using [gamma-33P]ATP assessed as residual activity at 3 uM
MAP kinase-interacting serine/threonine-protein kinase 2 (Homo sapiens), sequence (Q9HBH9 whole entry, looked up): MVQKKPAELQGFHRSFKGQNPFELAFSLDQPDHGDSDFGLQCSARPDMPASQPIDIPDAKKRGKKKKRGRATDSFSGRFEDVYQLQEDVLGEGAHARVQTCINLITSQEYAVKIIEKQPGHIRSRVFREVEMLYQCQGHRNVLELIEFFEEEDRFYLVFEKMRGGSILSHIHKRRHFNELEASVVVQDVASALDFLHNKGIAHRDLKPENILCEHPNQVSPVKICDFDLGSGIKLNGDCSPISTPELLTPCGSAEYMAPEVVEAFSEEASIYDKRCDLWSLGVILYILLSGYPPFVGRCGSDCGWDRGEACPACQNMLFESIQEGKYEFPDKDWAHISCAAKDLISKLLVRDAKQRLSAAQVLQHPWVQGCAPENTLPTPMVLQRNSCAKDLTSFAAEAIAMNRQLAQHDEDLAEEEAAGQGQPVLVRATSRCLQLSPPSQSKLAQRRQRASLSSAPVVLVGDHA

[23] = biological target: Mitogen-activated protein kinase 11 (Homo sapiens) (UniProt Q15759); assay: Inhibition of P38b (unknown origin) using [gamma-33P]ATP assessed as residual activity at 3 uM
[24] = biological target: Homeodomain-interacting protein kinase 3 (Homo sapiens) (UniProt Q9H422); assay: Inhibition of HIPK3 (unknown origin) using [gamma-33P]ATP assessed as residual activity at 3 uM; method in brief: as §3
Homeodomain-interacting protein kinase 3 (Homo sapiens), sequence (Q9H422 whole entry, looked up, canonical isoform): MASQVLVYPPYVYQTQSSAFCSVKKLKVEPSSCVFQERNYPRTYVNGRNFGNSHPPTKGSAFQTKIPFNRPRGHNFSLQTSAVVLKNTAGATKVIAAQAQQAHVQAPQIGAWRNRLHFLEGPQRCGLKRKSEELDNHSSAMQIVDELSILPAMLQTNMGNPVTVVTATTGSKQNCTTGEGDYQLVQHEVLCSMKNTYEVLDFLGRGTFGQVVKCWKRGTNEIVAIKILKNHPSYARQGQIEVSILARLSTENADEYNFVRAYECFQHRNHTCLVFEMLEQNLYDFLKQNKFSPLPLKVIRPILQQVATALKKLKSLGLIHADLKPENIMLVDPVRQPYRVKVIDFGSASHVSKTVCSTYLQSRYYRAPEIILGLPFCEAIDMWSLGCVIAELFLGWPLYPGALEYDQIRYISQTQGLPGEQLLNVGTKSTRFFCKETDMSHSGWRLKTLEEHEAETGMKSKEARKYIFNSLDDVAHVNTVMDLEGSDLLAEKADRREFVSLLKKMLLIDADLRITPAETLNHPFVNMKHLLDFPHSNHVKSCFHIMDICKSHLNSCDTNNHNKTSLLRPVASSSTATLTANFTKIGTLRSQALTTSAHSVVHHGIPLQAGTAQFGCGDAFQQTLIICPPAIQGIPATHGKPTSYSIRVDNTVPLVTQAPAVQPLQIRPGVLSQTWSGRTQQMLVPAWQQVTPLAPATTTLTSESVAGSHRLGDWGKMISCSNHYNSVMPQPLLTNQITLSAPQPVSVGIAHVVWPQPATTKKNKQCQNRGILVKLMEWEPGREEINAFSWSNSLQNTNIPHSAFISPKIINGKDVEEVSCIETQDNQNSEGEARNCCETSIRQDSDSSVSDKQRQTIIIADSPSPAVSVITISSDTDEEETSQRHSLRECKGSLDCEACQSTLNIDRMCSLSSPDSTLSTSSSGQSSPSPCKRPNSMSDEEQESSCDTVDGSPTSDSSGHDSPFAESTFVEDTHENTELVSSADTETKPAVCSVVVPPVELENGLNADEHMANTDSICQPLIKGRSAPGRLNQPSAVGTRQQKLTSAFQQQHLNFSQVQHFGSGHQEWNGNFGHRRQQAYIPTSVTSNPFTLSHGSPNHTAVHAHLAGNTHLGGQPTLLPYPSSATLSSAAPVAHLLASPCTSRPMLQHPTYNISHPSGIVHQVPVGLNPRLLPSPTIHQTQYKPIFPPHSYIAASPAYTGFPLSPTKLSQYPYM

[25] = biological target: Casein kinase I isoform delta (Homo sapiens) (UniProt P48730); assay: Inhibition of CK1d (unknown origin) using [gamma-33P]ATP assessed as residual activity at 3 uM; method in brief: as §1
[26] = biological target: Cyclin-dependent kinase 4/cyclin D1 (Homo sapiens) (UniProt P11802+P24385); assay: Inhibition of CDK4/cyclinD1 (unknown origin) using [gamma-33P]ATP assessed as residual activity at 3 uM; format: protein-complex assay; method in brief: as §1
[27] = biological target: Fibroblast growth factor receptor 3 (Homo sapiens) (UniProt P22607); assay: Inhibition of FGFR3 (unknown origin) using [gamma-33P]ATP assessed as residual activity at 3 uM; method in brief: as §2
Fibroblast growth factor receptor 3 (Homo sapiens), sequence (P22607 23-806 limits assumed): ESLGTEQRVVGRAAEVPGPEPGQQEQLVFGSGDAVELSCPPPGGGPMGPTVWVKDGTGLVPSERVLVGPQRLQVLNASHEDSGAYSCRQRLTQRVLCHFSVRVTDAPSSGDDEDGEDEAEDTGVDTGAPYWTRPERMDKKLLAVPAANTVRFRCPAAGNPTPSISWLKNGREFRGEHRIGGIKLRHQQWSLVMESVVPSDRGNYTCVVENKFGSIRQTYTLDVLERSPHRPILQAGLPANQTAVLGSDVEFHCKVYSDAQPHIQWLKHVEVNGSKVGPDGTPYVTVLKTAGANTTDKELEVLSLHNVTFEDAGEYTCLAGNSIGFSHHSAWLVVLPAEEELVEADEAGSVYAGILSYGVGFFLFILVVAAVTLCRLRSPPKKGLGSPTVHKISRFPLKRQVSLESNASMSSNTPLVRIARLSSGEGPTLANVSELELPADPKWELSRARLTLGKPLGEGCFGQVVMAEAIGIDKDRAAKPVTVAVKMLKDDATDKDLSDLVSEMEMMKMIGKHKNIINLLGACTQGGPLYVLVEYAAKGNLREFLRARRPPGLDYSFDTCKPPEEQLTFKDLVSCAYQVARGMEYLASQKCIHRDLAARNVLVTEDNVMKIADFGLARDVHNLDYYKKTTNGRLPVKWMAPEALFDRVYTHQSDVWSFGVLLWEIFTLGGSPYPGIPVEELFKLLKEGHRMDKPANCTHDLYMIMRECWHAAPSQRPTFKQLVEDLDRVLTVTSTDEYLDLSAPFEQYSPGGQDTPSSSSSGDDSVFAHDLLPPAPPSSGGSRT

[28] = biological target: Serine/threonine-protein kinase BRSK1 (Homo sapiens) (UniProt Q8TDC3); assay: Inhibition of BRSK1 (unknown origin) using [gamma-33P]ATP assessed as residual activity at 3 uM; method in brief: as §1
[29] = tested on: Tyrosine-protein kinase ABL1 (Homo sapiens), P00519 [Y253F]; assay: Inhibition of ABL1 Y253F mutant (unknown origin) using [gamma-33P]ATP assessed as residual activity at 3 uM; method in brief: as §1
[30] = biological target: Protein kinase C theta type (Homo sapiens) (UniProt Q04759); assay: Inhibition of PKCtheta (unknown origin) using [gamma-33P]ATP assessed as residual activity at 3 uM
Protein kinase C theta type (Homo sapiens), sequence (Q04759 whole entry, looked up): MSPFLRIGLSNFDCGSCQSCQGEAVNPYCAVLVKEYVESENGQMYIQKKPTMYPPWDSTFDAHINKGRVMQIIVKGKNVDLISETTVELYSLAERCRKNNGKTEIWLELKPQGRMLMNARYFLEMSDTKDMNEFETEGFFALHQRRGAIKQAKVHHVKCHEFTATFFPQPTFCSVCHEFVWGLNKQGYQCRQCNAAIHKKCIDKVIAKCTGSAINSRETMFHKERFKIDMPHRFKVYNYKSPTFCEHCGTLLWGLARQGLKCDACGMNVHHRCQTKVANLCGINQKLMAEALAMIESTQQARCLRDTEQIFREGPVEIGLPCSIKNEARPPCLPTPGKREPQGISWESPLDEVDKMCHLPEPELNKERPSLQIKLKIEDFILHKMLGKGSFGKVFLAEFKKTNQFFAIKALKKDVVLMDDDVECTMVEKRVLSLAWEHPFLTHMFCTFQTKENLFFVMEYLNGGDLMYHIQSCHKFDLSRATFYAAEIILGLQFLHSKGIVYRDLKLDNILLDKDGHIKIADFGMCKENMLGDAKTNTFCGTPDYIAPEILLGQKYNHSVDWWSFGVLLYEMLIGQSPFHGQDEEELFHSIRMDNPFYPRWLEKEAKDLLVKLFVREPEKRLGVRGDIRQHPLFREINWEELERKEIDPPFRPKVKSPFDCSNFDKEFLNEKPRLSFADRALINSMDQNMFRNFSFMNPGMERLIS

[31] = biological target: Serine/threonine-protein kinase Nek3 (Homo sapiens) (UniProt P51956); assay: Inhibition of NEK3 (unknown origin) using [gamma-33P]ATP assessed as residual activity at 3 uM

Activity [1]: 65%
Activity [2]: 74%
Activity [3]: 93%
Activity [5]: 88%
Activity [6]: 96%
Activity [7]: 86%
Activity [8]: 96%
Activity [9]: 102%
Activity [10]: 103%
Activity [11]: 26%
Activity [12]: 103%
Activity [13]: 98%
Activity [14]: 102%
Activity [15]: 97%
Activity [16]: 95%
Activity [17]: 80%
Activity [18]: 89%
Activity [19]: 86%
Activity [20]: 29%
Activity [21]: 90%
Activity [22]: 89%
Activity [23]: 103%
Activity [24]: 104%
Activity [25]: 94%
Activity [26]: 89%
Activity [27]: 91%
Activity [28]: 93%
Activity [29]: 68%
Activity [30]: 98%
Activity [31]: 100%
SMILES: CCc1ccc(-c2ccc3c(c2)-c2[nH]ncc2S(=O)(=O)N3C)cc1
Activity [4]: 78%

From ChEMBL document CHEMBL2346629, “Discovery and characterization of novel allosteric FAK inhibitors” (Eur J Med Chem, 2013)
